The source made the active and inactive calls. No cut-off for these calls is given here.
Key:
[1] = molecular target: Focal adhesion kinase 1 (Homo sapiens) (UniProt Q05397); experiment: Inhibition of FAK fl (unknown origin) assessed as residual activity at 1 uM relative to control
[2] = molecular target: Epidermal growth factor receptor (Homo sapiens) (UniProt P00533); experiment: Inhibition of EGF-R (unknown origin) assessed as residual activity at 1 uM relative to control
[3] = tested on: MDA-MB-231; experiment: Antiproliferative activity against human MDA-MB-231 cells after 3 days by sulforhodamine B assay; format: functional; details: MDA-MB-231, 72 h
How it was run: (§1)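 Tested in the NCI 60 cell line panel. GI50 is the concentration giving 50% inhibition of cell growth, and values are the mean of two series of tests.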

[4] = Antiproliferative activity against human UO31 cells after 3 days by sulforhodamine B assay; format: functional; details: UO-31, 72 h
[5] = tested on: SK-OV-3; experiment: Antiproliferative activity against human SKOV3 cells after 3 days by sulforhodamine B assay; format: functional; details: SK-OV-3, 72 h; how it was run: as §1
[6] = tested on: HCT-116; experiment: Antiproliferative activity against human HCT116 cells after 3 days by sulforhodamine B assay; format: functional; details: HCT-116, 72 h; how it was run: as §1
[7] = tested on: COLO 205; experiment: Antiproliferative activity against human COLO205 cells after 3 days by sulforhodamine B assay; format: functional; details: COLO 205, 72 h; how it was run: as §1
[8] = tested on: NCI-H322M; experiment: Antiproliferative activity against human NCI-H322M cells after 3 days by sulforhodamine B assay; format: functional; details: 72 h; how it was run: as §1
[9] = molecular target: SRSF protein kinase 1 (Homo sapiens) (UniProt Q96SB4); experiment: Inhibition of human SRPK1 assessed as residual activity at 1 uM relative to control
[10] = molecular target: Serine/threonine-protein kinase SIK1 (Homo sapiens) (UniProt P57059); experiment: Inhibition of human SIK assessed as residual activity at 1 uM relative to control
[11] = molecular target: Serine/threonine-protein kinase Sgk1 (Homo sapiens) (UniProt O00141); experiment: Inhibition of human SGK assessed as residual activity at 1 uM relative to control
[12] = molecular target: Macrophage-stimulating protein receptor (Homo sapiens) (UniProt Q04912); experiment: Inhibition of human Ron assessed as residual activity at 1 uM relative to control
[13] = molecular target: Serine/threonine-protein kinase N2 (Homo sapiens) (UniProt Q16513); experiment: Inhibition of human PRK2 assessed as residual activity at 1 uM relative to control
[14] = tested on: MCF7; experiment: Cell cycle arrest in human MCF7 cells assessed as accumulation at G2/M phase at 0.5 uM after 24 hrs using propidium iodide staining by FACS analysis (reference value: 22.13%); format: functional
[15] = molecular target: T1, Casein kinase II (Homo sapiens) (UniProt P67870+P68400+P19784); experiment: Inhibition of CK2 in human MCF7 cells assessed as reduction of Akt phosphorylation at S473 at 1 uM after 30 mins by Western blot analysis; format: cell-based
How it was run: (§2)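 MCF7 cells were grown at 37 °C and 5% CO2 in DMEM with 10% heat-inactivated FBS and penicillin/streptomycin. Cells were exposed to 1 µM for the indicated times, with DMSO as the untreated control. Extracts were made in urea lysis buffer, and 20–40 µg protein was run on 10% SDS–PAGE. Blots were probed with primary antibodies (1:1000, overnight, 4 °C) and read by ECL, with β-actin as loading control.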

[16] = molecular target: T1, Casein kinase II (Homo sapiens); experiment: Inhibition of CK2-mediated Wnt signaling in human MCF7 cells assessed as reduction of beta-catenin level at 1 uM after 15 mins by Western blot analysis; format: cell-based; how it was run: as §2
[17] = molecular target: Serine/threonine-protein kinase MARK1 (Homo sapiens) (UniProt Q9P0L2); experiment: Inhibition of human MARK1 assessed as residual activity at 1 uM relative to control
[18] = molecular target: Vascular endothelial growth factor receptor 2 (Homo sapiens) (UniProt P35968); experiment: Inhibition of human KDR assessed as residual activity at 1 uM relative to control
[19] = molecular target: Insulin receptor (Homo sapiens) (UniProt P06213); experiment: Inhibition of human IR assessed as residual activity at 1 uM relative to control
[20] = molecular target: Insulin-like growth factor 1 receptor (Homo sapiens) (UniProt P08069); experiment: Inhibition of human IGF-1R assessed as residual activity at 1 uM relative to control
[21] = molecular target: Serine/threonine-protein kinase haspin (Homo sapiens) (UniProt Q8TF76); experiment: Inhibition of human Haspin assessed as residual activity at 1 uM relative to control
[22] = molecular target: Glycogen synthase kinase-3 beta (Homo sapiens) (UniProt P49841); experiment: Inhibition of human GSK3beta assessed as residual activity at 1 uM relative to control
[23] = molecular target: Vascular endothelial growth factor receptor 1 (Homo sapiens) (UniProt P17948); experiment: Inhibition of human Flt1 assessed as residual activity at 1 uM relative to control
[24] = molecular target: Ephrin type-A receptor 1 (Homo sapiens) (UniProt P21709); experiment: Inhibition of human EphA1 assessed as residual activity at 1 uM relative to control
[25] = molecular target: Dual specificity protein kinase CLK3 (Homo sapiens) (UniProt P49761); experiment: Inhibition of human CLK3 assessed as residual activity at 1 uM relative to control
[26] = molecular target: Dual specificity protein kinase CLK2 (Homo sapiens) (UniProt P49760); experiment: Inhibition of human CLK2 assessed as residual activity at 1 uM relative to control
[27] = molecular target: Casein kinase I isoform delta (Homo sapiens) (UniProt P48730); experiment: Inhibition of human CK1d assessed as residual activity at 1 uM relative to control
[28] = molecular target: Casein kinase I isoform gamma-3 (Homo sapiens) (UniProt Q9Y6M4); experiment: Inhibition of human CK1gamma3 assessed as residual activity at 1 uM relative to control
[29] = molecular target: Vascular endothelial growth factor receptor 3 (Homo sapiens) (UniProt P35916); experiment: Inhibition of VEGF-R3 (unknown origin) assessed as residual activity at 10 uM relative to control
[30] = molecular target: Vascular endothelial growth factor receptor 2 (Homo sapiens) (UniProt P35968); experiment: Inhibition of VEGF-R2 (unknown origin) assessed as residual activity at 10 uM relative to control
[31] = molecular target: Tyrosine-protein kinase JAK2 (Homo sapiens) (UniProt O60674); experiment: Inhibition of JAK2 (unknown origin) assessed as residual activity at 10 uM relative to control
[32] = molecular target: T2, Aurora kinase A (Homo sapiens) (UniProt O14965); experiment: Inhibition of Aurora-A (unknown origin) assessed as residual activity at 10 uM relative to control
T2 sequence (whole entry): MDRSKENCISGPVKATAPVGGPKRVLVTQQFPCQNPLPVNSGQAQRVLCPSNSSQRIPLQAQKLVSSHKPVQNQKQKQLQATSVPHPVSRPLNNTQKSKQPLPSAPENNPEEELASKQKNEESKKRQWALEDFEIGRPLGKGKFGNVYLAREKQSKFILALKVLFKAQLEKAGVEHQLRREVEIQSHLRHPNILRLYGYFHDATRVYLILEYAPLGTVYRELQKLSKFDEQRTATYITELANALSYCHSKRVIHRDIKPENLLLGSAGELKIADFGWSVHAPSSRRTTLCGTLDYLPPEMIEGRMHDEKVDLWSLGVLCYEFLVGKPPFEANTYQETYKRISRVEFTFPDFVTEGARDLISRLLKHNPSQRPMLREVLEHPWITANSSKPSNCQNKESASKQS

Vascular endothelial growth factor receptor 2 (Homo sapiens), sequence (P35968 whole entry): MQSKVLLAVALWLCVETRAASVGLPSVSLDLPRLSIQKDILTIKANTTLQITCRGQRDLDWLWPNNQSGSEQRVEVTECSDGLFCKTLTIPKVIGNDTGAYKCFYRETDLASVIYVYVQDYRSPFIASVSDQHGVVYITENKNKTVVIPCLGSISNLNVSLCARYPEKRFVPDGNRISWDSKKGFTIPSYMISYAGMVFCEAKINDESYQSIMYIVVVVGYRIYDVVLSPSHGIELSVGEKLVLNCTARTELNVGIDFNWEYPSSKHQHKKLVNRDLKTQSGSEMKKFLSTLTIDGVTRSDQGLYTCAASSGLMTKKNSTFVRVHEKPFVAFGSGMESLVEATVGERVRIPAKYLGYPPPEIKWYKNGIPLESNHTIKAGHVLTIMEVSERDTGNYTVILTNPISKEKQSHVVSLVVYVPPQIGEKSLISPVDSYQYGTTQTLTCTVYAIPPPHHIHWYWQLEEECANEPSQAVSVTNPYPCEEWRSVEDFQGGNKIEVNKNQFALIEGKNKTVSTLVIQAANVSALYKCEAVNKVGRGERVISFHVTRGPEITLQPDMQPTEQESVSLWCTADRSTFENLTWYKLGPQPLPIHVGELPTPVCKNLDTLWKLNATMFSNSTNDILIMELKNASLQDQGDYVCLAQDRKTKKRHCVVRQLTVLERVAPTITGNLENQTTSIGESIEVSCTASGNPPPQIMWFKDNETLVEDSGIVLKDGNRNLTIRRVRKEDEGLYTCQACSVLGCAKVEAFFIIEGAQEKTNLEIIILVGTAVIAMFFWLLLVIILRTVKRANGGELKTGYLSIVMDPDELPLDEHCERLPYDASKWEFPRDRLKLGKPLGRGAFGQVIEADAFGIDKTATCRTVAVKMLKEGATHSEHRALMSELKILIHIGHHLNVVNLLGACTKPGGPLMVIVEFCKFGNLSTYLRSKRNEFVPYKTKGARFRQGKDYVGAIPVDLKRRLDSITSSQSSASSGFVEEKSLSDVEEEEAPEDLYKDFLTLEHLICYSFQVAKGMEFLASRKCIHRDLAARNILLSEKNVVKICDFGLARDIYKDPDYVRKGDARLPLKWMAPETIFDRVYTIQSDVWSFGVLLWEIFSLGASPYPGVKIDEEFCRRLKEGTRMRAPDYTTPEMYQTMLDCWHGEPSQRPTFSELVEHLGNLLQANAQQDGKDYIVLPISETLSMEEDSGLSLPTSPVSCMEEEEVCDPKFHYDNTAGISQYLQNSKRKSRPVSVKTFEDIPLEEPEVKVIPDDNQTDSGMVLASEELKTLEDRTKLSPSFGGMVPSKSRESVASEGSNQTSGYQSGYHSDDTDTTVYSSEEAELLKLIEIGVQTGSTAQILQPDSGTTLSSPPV
Insulin-like growth factor 1 receptor (Homo sapiens), sequence (P08069 31-736 limits assumed): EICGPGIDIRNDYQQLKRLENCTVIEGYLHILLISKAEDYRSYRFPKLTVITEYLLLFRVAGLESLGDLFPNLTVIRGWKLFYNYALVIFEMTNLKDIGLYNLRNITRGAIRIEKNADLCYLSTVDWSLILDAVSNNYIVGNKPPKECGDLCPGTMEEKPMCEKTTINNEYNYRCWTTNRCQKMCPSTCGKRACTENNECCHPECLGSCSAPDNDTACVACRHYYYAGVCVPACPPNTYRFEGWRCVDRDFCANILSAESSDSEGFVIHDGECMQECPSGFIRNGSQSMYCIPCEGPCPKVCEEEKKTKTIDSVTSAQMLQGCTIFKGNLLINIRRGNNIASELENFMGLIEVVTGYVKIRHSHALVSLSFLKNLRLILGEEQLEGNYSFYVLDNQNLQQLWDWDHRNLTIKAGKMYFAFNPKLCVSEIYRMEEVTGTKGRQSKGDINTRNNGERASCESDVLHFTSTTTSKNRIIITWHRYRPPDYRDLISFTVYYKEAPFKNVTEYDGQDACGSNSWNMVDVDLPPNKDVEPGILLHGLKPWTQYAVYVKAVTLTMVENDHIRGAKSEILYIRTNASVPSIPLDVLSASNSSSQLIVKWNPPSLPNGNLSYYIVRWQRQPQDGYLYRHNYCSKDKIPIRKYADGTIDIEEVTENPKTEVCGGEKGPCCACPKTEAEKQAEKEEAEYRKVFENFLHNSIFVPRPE
Insulin-like growth factor 1 receptor (Homo sapiens), sequence (P08069 741-1367 limits assumed): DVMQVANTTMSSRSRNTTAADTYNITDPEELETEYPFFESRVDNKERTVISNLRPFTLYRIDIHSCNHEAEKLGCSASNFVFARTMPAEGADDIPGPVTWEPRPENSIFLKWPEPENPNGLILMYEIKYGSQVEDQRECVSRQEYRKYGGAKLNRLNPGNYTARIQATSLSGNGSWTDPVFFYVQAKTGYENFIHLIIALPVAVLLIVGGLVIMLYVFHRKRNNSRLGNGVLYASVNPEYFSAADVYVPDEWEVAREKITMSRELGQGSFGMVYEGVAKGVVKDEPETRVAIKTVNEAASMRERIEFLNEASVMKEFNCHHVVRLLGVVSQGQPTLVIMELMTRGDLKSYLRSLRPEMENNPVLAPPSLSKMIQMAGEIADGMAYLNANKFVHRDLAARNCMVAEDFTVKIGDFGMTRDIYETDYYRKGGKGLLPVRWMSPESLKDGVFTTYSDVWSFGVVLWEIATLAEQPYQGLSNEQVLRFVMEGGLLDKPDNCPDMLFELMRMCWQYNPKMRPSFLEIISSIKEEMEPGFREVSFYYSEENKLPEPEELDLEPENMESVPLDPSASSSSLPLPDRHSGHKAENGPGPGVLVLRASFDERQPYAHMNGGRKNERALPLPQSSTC
Ephrin type-A receptor 1 (Homo sapiens), sequence (P21709 whole entry): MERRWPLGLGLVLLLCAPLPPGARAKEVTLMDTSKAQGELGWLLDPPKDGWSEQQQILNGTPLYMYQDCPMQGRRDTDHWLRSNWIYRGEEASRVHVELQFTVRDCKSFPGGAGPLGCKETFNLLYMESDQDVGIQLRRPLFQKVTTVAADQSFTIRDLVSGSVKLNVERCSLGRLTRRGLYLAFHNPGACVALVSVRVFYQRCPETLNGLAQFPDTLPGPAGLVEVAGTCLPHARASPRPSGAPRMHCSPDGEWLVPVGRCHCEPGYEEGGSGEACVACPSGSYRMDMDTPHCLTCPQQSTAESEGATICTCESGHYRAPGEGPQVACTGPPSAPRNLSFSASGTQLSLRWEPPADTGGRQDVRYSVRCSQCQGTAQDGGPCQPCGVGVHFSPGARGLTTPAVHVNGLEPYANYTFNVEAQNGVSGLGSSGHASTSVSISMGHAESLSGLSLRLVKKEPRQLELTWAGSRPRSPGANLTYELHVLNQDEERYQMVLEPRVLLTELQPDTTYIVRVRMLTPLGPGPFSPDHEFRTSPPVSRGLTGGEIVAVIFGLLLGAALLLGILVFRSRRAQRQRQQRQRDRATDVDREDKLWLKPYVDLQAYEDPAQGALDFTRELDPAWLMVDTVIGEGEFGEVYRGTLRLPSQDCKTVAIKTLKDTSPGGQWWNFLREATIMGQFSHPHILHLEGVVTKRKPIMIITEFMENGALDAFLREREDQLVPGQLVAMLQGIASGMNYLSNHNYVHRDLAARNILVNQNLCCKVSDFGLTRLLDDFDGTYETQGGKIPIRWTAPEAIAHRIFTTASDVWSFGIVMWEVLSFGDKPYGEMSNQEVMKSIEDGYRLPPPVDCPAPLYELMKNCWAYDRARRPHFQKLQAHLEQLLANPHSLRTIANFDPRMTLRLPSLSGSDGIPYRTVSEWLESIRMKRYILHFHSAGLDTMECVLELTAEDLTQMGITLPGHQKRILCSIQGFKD
Focal adhesion kinase 1 (Homo sapiens), sequence (Q05397 2-1052 limits assumed): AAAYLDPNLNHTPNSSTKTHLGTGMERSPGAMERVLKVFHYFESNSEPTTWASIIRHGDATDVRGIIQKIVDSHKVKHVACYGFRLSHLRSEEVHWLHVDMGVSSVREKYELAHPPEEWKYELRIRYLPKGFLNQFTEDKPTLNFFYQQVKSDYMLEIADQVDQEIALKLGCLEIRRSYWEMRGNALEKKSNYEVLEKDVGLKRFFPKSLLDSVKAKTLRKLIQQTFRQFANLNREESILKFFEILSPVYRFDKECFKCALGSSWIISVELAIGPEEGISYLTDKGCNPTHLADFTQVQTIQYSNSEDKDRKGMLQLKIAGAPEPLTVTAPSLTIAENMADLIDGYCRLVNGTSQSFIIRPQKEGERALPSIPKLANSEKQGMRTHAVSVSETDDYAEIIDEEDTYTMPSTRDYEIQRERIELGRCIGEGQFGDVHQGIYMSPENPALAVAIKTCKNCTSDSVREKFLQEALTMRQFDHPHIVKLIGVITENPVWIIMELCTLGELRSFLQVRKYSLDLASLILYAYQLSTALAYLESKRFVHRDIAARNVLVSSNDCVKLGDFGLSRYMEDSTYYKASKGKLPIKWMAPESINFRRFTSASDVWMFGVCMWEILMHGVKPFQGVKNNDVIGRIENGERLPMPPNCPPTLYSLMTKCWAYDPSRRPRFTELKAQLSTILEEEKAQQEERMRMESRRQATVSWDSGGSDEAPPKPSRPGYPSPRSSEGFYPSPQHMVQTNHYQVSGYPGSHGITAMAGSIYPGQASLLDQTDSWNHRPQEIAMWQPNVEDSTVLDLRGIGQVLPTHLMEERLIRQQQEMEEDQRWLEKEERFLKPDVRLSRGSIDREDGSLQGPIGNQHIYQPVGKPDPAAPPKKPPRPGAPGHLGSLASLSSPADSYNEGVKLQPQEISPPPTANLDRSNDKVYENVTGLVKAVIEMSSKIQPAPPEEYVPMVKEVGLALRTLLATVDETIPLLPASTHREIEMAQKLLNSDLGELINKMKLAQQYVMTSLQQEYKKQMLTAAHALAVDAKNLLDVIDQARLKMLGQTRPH

## O=C1Nc2ncccc2/C1=C1/Nc2ncccc2C1=O
[1]
  Activity: 94%
[2]
  Activity: 89%
[3]
  GI50: 1700 nM
[4]
  GI50: 1070 nM
[5]
  GI50: 3950 nM
[6]
  GI50: 1010 nM
[7]
  GI50: 372 nM
[8]
  GI50: 282 nM
[9]
  Activity: 92%
[10]
  Activity: 32%
[11]
  Activity: 88%
[12]
  Activity: 101%
[13]
  Activity: 95%
[14]
  Activity: 21.21%
[15]
  inhibition: Active
[16]
  inhibition: Active
[17]
  Activity: 107%
[18]
  Activity: 76%
[19]
  Activity: 98%
[20]
  Activity: 112%
[21]
  Activity: 64%
[22]
  Activity: 63%
[23]
  Activity: 96%
[24]
  Activity: 111%
[25]
  Activity: 86%
[26]
  Activity: 81%
[27]
  Activity: 68%
[28]
  Activity: 37%
[29]
  Activity: 73%
[30]
  Activity: 102%
[31]
  Activity: 92%
[32]
  Activity: 61%
